Assay results pooled from the literature.
Lines come from different studies, so protocols differ.
JAK2 JH1: Tyrosine-protein kinase JAK2, JH1 (JAK2, Homo sapiens, UniProt O60674)
JAK2: Tyrosine-protein kinase JAK2 (JAK2, Homo sapiens, UniProt O60674)

With O=C(CSc1nc2nccnc2c(=O)n1CCc1ccccc1)Nc1nccs1 the inhibition was 2% (JAK2 JH1; enzyme activity; inhibitor; 10 µM).
With Cc1ccc(C(=O)NCc2ccsc2)cc1C#Cc1cn(C(C)C)c2ncnc(N)c12 the activity vs control was 100% (JAK2; enzyme activity; inhibitor; 1 µM).
COc1cccc(CNC(=O)c2nc3scc(COCc4ccc(C(=O)O)cc4)c3c(=O)[nH]2)c1 gave a remaining binding of 100% (JAK2 JH1; cell-free assay; competition with immobilised ligand; 1 µM).
CCCS(=O)(=O)Nc1ccc(F)c(C(=O)c2c[nH]c3ncc(-c4ccc(Cl)cc4)cc23)c1F gave an inhibition of less than 10% (JAK2; enzyme activity; inhibitor; 1 µM).
The inhibition of COc1cc2ncnc(Nc3ccc(Oc4ccccc4)cc3C)c2cc1OC is reported as -6% (JAK2; enzyme activity; inhibitor; 1 µM).
Cc1nn(CC(F)(F)F)cc1Nc1ncc(C2CC2)c(NCc2ccc(S(N)(=O)=O)cc2)n1 gave a remaining activity of 100% (JAK2; enzyme activity; inhibitor; radiometric; 1 µM).
The remaining activity of FC(F)c1nc2ccccc2n1-c1nc(N2CCOCC2)nc(N2CCOCC2)n1 is reported as 79% (JAK2; enzyme activity; inhibitor; 10 µM).
For O=C(NCCCNc1nc(Nc2cccc(NC(=O)N3CCCC3)c2)ncc1Br)C1CCC1, the remaining activity was 10% (JAK2; enzyme activity; inhibitor; radiometric; 1 µM).
The inhibition of COc1cc2nccc(Oc3ccc(NC(=O)c4c5n(n(-c6ccc(F)cc6)c4=O)CCCC5)cc3)c2cc1OC is reported as 10% (JAK2; enzyme activity; inhibitor; 0.1 µM).
CN([C@@H]1CCc2c(CC(=O)O)c3cc(S(C)(=O)=O)ccc3n2C1)S(=O)(=O)c1ccc(F)cc1 has a remaining binding of 100% (JAK2 JH1; cell-free assay; competition with immobilised ligand; 1 µM).
CCN(CC)CCNC(=O)c1c(C)[nH]c(/C=C2\C(=O)Nc3ccc(F)cc32)c1C has a remaining signal of 88.8% (JAK2; cell-free assay; 0.5 µM).
Cc1nn(CC(F)(F)F)cc1Nc1ncc(Br)c(NCCCNC(=O)C2CCC2)n1 gave a remaining activity of 67% (JAK2; enzyme activity; inhibitor; radiometric; 1 µM).
O=C(NCCCC1CCCCC1)c1ccc(CNC(=O)c2cnn(-c3ccccc3)c2C(F)(F)F)cc1 has a remaining binding of 100% (JAK2 JH1; cell-free assay; competition with immobilised ligand; 0.1 µM).
Cc1nn(CC(F)(F)F)cc1Nc1ncc(C2CC2)c(NCCCNC(=O)C2CCC2)n1 has a remaining activity of 99% (JAK2; enzyme activity; inhibitor; radiometric; 1 µM).
With N#CCCc1ccc2c(c1)-c1[nH]c3ccc([N+](=O)[O-])cc3c1CC(=O)N2 the remaining signal was 93% (JAK2; cell-free assay; 0.5 µM).
Cc1ccc(Nc2nccc(N(C)c3ccc4c(C)n(C)nc4c3)n2)cc1S(N)(=O)=O gave an inhibition of 12% (JAK2; enzyme activity; inhibitor; 0.3 µM).
O=C(NCCCNc1nc(Nc2cccc(NC(=O)N3CCCC3)c2)ncc1I)c1cccs1 has a remaining activity of 6% (JAK2; enzyme activity; inhibitor; radiometric; 1 µM).
The remaining binding of C[C@H](NC(=O)c1cnc2n1[C@](C)(Cc1ccc(C#N)cc1)C(=O)N2c1cc(Cl)c(F)c(Cl)c1)C(=O)NC1(c2ccccn2)CC1 is reported as 100% (JAK2 JH1; cell-free assay; competition with immobilised ligand; 1 µM).
Cc1ccc(NC(=O)c2ccc(C)c(C(F)(F)F)c2)cc1C#Cc1nn(C2CCC(O)CC2)c2ncnc(N)c12 (stereo not drawn) has a remaining signal of 64% (JAK2; cell-free assay; 10 µM).
CN(c1nccc(-c2cnn3ncccc23)n1)C1CC1 gave a remaining signal of 100% (JAK2 JH1; cell-free assay; 1 µM).
For CS(=O)(=O)Nc1cccc(-c2csc(NC(=O)CSc3nc4nccnc4c(=O)n3CCc3ccccc3)n2)c1, the inhibition was -7% (JAK2; enzyme activity; inhibitor; 10 µM).
The remaining binding of CC(=O)Nc1c(C(C)=O)c(=O)n(C)c2nc(-c3ccc(Cl)cc3Cl)c(-c3ccc(Cl)cc3)cc12 is reported as 100% (JAK2 JH1; cell-free assay; competition with immobilised ligand; 1 µM).
The remaining signal of O=C1NC(=O)c2cc(Nc3ccc(F)cc3)c(Nc3ccc(F)cc3)cc21 is reported as 94.6% (JAK2; cell-free assay; 0.5 µM).
COc1cc2ncnc(Nc3ccc(Oc4ccccc4)c(C)c3C)c2cc1OC gave an inhibition of -4% (Tyrosine-protein kinase JAK2, JH1 (JAK2, Homo sapiens, UniProt O60674, V617F); enzyme activity; inhibitor; 1 µM).
For Cc1nn(CC(F)(F)F)cc1Nc1ncc(C2CC2)c(NCCc2c[nH]cn2)n1, the remaining activity was 123% (JAK2; enzyme activity; inhibitor; radiometric; 1 µM).
The remaining binding of CS(=O)(=O)c1cc(C2(NC(=O)c3cncc4c3cnn4-c3ccc(F)cc3)CC2)ccn1 is reported as 100% (JAK2 JH1; cell-free assay; competition with immobilised ligand; 1 µM).
The remaining signal of Cc1ccc(NC(=O)c2ccc(CN3CCN(C)CC3)cc2)cc1Nc1nc(-c2cccnc2)cs1 is reported as 96.3% (JAK2; cell-free assay; 0.5 µM).
With COCCOc1nc(-c2ccc(Cl)nc2)nc2c1CN(C(=O)c1ncn3ccccc13)CC2 the remaining binding was 100% (JAK2 JH1; cell-free assay; competition with immobilised ligand; 0.1 µM).
With O=C(NCCCNc1nc(Nc2cccc(NC(=O)N3CCCC3)c2)ncc1C1CC1)C1CCC1 the remaining activity was 68% (JAK2; enzyme activity; inhibitor; radiometric; 1 µM).
Cc1cc(NC(=O)c2cccc3cc(-c4cccc5[nH]nc(N)c45)ccc23)ccc1F gave an activity vs control of 78% (JAK2; enzyme activity; inhibitor; 0.1 µM).
For C[C@@H]1CCN(c2nccc(-c3cnn4ncccc34)n2)C1, the remaining signal was 90% (JAK2 JH1; cell-free assay; 1 µM).
For CCS(=O)(=O)c1cc2cc(C[C@](O)(CC(C)(C)c3ccc(F)cc3C(N)=O)C(F)(F)F)[nH]c2cn1, the remaining binding was 53% (JAK2 JH1; cell-free assay; competition with immobilised ligand; 1 µM).
With FC(F)(F)Oc1cccc(-c2cnc3ccc(-c4ccncc4)nn23)c1 the activity vs control was 74% (JAK2; enzyme activity; inhibitor; radiometric; 1 µM).
